Experimental data from different studies.
Each line is one published result; the experiments were not run side by side.
Target: Protein-tyrosine kinase 6 (PTK6, Homo sapiens, UniProt Q13882)

Cc1cc(C)c(-n2ccn3nc(-c4cccnc4)cc23)cc1NC(=O)c1cc(C#N)cc(S(F)(F)(F)(F)F)c1
remaining binding (cell-free assay, competition with immobilised ligand; 0.1 µM): 99.5%

COc1cc2ncnc(Nc3ccc(Oc4ccccc4)c(C)c3C)c2cc1OC
inhibition (enzyme activity, inhibitor; 1 µM): 93%

CCC(=O)N[C@H]1CC[C@@H](C(=O)N(C)c2ccc(-c3nc4ccccc4o3)cc2)C1
remaining binding (cell-free assay, competition with immobilised ligand; 1 µM): 100%

CCN(CC)c1ccc(C2=NNC(=O)CC2C)cc1[N+](=O)[O-] (stereo not shown)
remaining activity (enzyme activity, inhibitor; 10 µM): 105%

CNC(=O)Nc1ccc2c(c1)[C@@]1(CC2)OC(=O)N(CC(=O)N(Cc2ccc(F)cc2)[C@@H](C)C(F)(F)F)C1=O
remaining binding (cell-free assay, competition with immobilised ligand; 1 µM): 90%

FC(F)(F)Oc1cccc(-c2cnc3ccc(-c4ccncc4)nn23)c1
activity vs control (enzyme activity, inhibitor, radiometric; 5 µM): 70%

CC(C)(C)c1nc2c(s1)c1nc(N)ncc1c1ccc(NS(=O)(=O)c3c(F)cccc3F)c(F)c12
remaining activity (enzyme activity, inhibitor, radiometric; 1 µM): 104%

O=C1Nc2ccc(Cl)cc2C1=Cc1cc(Cl)c(O)c(Cl)c1
remaining signal (cell-free assay; 0.5 µM): 73.8%

CCCOc1ccc(OC)c(F)c1C(=O)c1ccc(C(=O)N[C@@H]2CNC[C@H]2NC(=O)c2ccc3[nH]ncc3c2)cc1
remaining activity (enzyme activity, inhibitor; 10 µM): 97%

COc1cc(Cl)c(C(=O)N[C@@H](CN[C@H]2CC[C@@H](N)CC2)Cc2ccc(C#N)cc2)cc1-c1ccc(CN[C@H](C)c2ccc(C)cc2)o1
remaining activity (enzyme activity, inhibitor; 1 µM): 98%

COc1cc(Nc2cnc(C#N)c(O[C@H](C)CN(C)C)n2)ncc1-c1cnn(C)c1
remaining activity (enzyme activity, inhibitor, radiometric; 10 µM): 91%

Cc1nc(Cc2cccc(C(F)(F)F)c2)sc1-c1ccc(C(N)=O)nc1
remaining binding (cell-free assay, competition with immobilised ligand; 1 µM): 100%

CS(=O)(=O)CCNCc1ccc(-c2ccc3ncnc(Nc4ccc(OCc5cccc(F)c5)c(Cl)c4)c3c2)o1
remaining signal (cell-free assay; 0.5 µM): 103%

C=CC(=O)Nc1cc(Nc2nccc(Nc3cc(Cl)c(F)cc3C(C)(C)O)n2)c(OC)cc1N1CC[C@@H](N(C)C)C1
inhibition (enzyme activity, inhibitor; 1 µM): 63%

O=C(N1CCS(=O)(=O)CC1)N1C[C@H](c2ccc(OC(F)(F)F)cc2)C[C@H](c2nc(C3CC3)no2)C1
remaining binding (cell-free assay, competition with immobilised ligand; 1 µM): 100%

O=C(Nc1cnn(-c2csc(C(=O)NC3COC3)c2)c1)Nc1c(F)cccc1Cl
remaining activity (enzyme activity, inhibitor; 5 µM): 85.7%

CC(C)(O)[C@H]1CC[C@H](Nc2ccc3ncc(-c4cccc(C(F)(F)F)c4)n3n2)CC1
remaining activity (enzyme activity, inhibitor; 1 µM): 50.4%

O=C(Nc1cnn(-c2csc(C(=O)NC3COC3)c2)c1)Nc1ccccc1Cl
remaining activity (enzyme activity, inhibitor; 5 µM): 118%

CS(=O)(=O)N1CCCC(NC(=O)[C@H](CCC2CCCCC2)NC(=O)c2ccc(CNc3ncnc4c3nnn4-c3ccccc3)cc2)C1 (stereo partly shown)
remaining binding (cell-free assay, competition with immobilised ligand; 0.1 µM): 76%

CCN(CC)CCNC(=O)c1c(C)[nH]c(/C=C2\C(=O)Nc3ccc(F)cc32)c1C
inhibition (enzyme activity, inhibitor; 0.3 µM): 6%

CN(C)C1CCN(CC#Cc2nn(C3CCCC3)c3nc(NCc4ccccc4)ncc23)C1 (stereo not shown)
inhibition (enzyme activity, inhibitor, FRET; 0.1 µM): -2%

CNC(=O)c1cc2c(Oc3ccc(NC(=O)C4(C(=O)Nc5ccc(F)cc5)CC4)cc3)ccnc2cc1OC
inhibition (enzyme activity, inhibitor, radiometric; 1 µM): 98%

Cc1ccc(Nc2nccc(N(C)c3ccc4c(C)n(C)nc4c3)n2)cc1S(N)(=O)=O
inhibition (enzyme activity, inhibitor; 0.3 µM): 23%

COc1ccc2c(O[C@@H]3C[C@H]4C(=O)N[C@]5(C(=O)O)CC5/C=C\CCCCC[C@H](NC(=O)OC5CCCC5)C(=O)N4C3)cc(-c3csc(NC(=O)C(C)C)n3)nc2c1C (stereo partly shown)
remaining binding (cell-free assay, competition with immobilised ligand; 1 µM): 97%

CC/C(=N\NC(=O)NCc1cccc(O)c1)c1ccc(O)c(C)c1O
inhibition (enzyme activity, inhibitor; 0.1 µM): -3%

CNC(=O)c1cc(Oc2ccc(NC(=O)Nc3ccc(Cl)c(C(F)(F)F)c3)cc2)ccn1
inhibition (enzyme activity, inhibitor; 10 µM): 58%

NS(=O)(=O)c1cc(NC(=O)C2(c3ccccc3Cl)CC2)ccc1Oc1cccc(Cl)c1
remaining binding (cell-free assay, competition with immobilised ligand; 1 µM): 99%

Cc1ccc(C(=O)NCc2ccsc2)cc1C#Cc1cn(C(C)C)c2ncnc(N)c12
activity vs control (enzyme activity, inhibitor; 1 µM): 7%
